The list is not random: actives were taken first. Their share in the collection is about 2.1%.
GSK3B inh: inhibitors of human GSK3beta kinase. P49841. GST-GSK3beta kinase, ADP-Glo luminescence, 60 min; hits give low values. activity score (negative = inhibition), % at 10 µM. hit rate 0.038% among 300,000;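 active = more than half of replicate wells score below -50%, meaning over 50% inhibition versus plate controls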
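Assay system: GST-fused GSK3beta enzyme, cell-free / Medium: Tris pH 7.5 buffer with MgCl2, DTT, BSA, heparin / Also added: peptide substrate plus 25 µM ATP (final) / Compound: 10 µM single point / Timing: kinase reaction with compound 60 min at room temperature / Detection: ADP-Glo luminescence / Benchmarks: DMSO neutral wells and GW8510 at 20 µM as positive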
MEKK3 PB1 HTS: modulators (inhibitors or enhancers) of MEK5 binding to human MEKK3 PB1 domain; Q99759; bead-based flow cytometry, Alexa488-MEK5 binding to MEKK3; actives lie on both sides; 0 = blocked by unlabeled MEK5, 100 = vehicle; binding response (% of control), % at 10 µM; hit rate 1.4% among 290,000;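 active = binding response more than 3 SD above or below the average of its plate-row segment, actives on both sides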;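 note: Alexa488 bead fluorescence after subtracting the streptavidin-only scavenger bead signal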
STK33 kinase inh: blocks human STK33 kinase activity. purified STK33, MBP phosphorylation, ADP-Glo luminescence. inhibition, % at 10 µM. hit rate 0.073% among 320,000. AID 2661. Q9BYT3;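 active = inhibition at or above 25%, using the most active replicate where run in duplicate; inactive = inhibition below 25%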
GSK3A inh: human GSK-3 alpha kinase inhibition; P49840; ADP-Glo luminescence, 60 min; inhibition, % at 10 µM; hit rate 0.1% among 320,000; AID 2650;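 active = more than half of replicates show inhibition above 20%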;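 note: GST-tagged GSK-3 alpha with peptide substrate and 25 µM ATP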
Target sequence (P49840 whole entry, looked up): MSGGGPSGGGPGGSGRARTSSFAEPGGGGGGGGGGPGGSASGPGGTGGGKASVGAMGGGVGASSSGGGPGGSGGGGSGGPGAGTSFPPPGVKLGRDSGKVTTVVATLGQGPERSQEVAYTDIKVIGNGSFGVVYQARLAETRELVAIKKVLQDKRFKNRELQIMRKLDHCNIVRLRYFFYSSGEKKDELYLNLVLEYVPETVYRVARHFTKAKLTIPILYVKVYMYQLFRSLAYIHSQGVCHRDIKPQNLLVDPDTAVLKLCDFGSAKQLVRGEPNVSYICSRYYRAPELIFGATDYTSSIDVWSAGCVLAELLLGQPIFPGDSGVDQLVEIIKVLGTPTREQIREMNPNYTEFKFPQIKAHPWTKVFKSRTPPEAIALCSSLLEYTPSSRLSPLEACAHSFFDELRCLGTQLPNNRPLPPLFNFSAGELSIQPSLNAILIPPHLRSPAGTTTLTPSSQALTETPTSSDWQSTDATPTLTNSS
MEKK2 WT-MEK5: raises or lowers MEK5 binding to wildtype human MEKK2 PB1 domain; bead flow cytometry, Alexa488-MEK5 binding to MEKK2 WT; actives lie on both sides; binding response (% of control), % at 10 µM; hit rate 1.1% among 290,000; AID 1531; in the data active = binding response below about 67% or above about 130%
MEKK2 mut-MEK5: signal of MEK5 binding to mutant human MEKK2 PB1 domain. bead flow cytometry, Alexa488-MEK5 binding to MEKK2 mutant. hit rate 0.35% among 290,000. percent response, % at 10 µM; in the data active = percent response above about 24%, passing the limit was not always enough
MEKK2wt confirm: raises or lowers MEK5 binding to wildtype human MEKK2, retest; AID 1892; bead flow cytometry, Alexa488-MEK5 binding to MEKK2 WT; actives lie on both sides; binding response (% of control), % at 10 µM; hit rate 2.4% among 5,900; shares compounds with MEKK3 PB1 HTS; in the data active = binding response below about 16% or above about 210%; inactive = in between
MEKK2mut confirm: signal of MEK5 binding to mutant human MEKK2, retest; shares compounds with MEKK3 PB1 HTS; bead flow cytometry, Alexa488-MEK5 binding to MEKK2 mutant; percent response, % at 10 µM; hit rate 2% among 5,900; in the data active = percent response mostly above about 71%, no sharp cut-off; inactive = mostly below about 38%;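 note: higher means compound restores mutant binding toward wildtype level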
MEKK3 confirm: MEKK3-MEK5 PB1 inhibition, single concentration confirmation. shares compounds with MEKK3 PB1 HTS. bead flow cytometry, Alexa488-MEK5 binding to MEKK3; hits give low values. binding response (% of control), % at 10 µM. hit rate 1.8% among 5,900. AID 1894;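 active = binding response below 72% of control, or above a set upper limit, though filed actives all read lower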;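 note: lower values mean stronger disruption of MEK5 binding to MEKK3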
Each line names hits and unclear results; the compound was inactive in the other large screens (follow-up assays come after a bar, where shown); [ ] = dose if it differs, or a comment.

Cc1cc(C)nc(N/N=C/c2ccccc2OCc2ccc([N+](=O)[O-])cc2)n1	none
CCOc1ccc2nc(NC(=O)CC3Oc4ccccc4NC3=O)sc2c1 (stereo not given)	none (no result: GSK3A inh)
CC1CCN(c2ccc([N+](=O)[O-])cc2C(=O)NCC2CCCO2)CC1 (stereo not given)	none
COc1cc(NC(=O)C/C(C)=N/NC(=O)Cc2ccc(Cl)cc2)c(OC)cc1Cl	none
COC(=O)CSc1nnc2cc(C)c3ccccc3n12	MEKK3 PB1 HTS 46[inhibitor], MEKK2 WT-MEK5 41[inhibitor] | MEKK2wt confirm inactive | MEKK2mut confirm inactive | MEKK3 confirm inactive
Cc1ccc2nc(Cl)c(C3CC(c4cccs4)=NN3C(=O)CCCC(=O)O)cc2c1 (stereo not given)	none
O=C(Nc1ccc(-c2nc3ccccc3[nH]2)cc1)c1ccc2c(c1)OCO2	MEKK3 PB1 HTS 81.0[inhibitor] | MEKK2wt confirm inactive | MEKK2mut confirm inactive | MEKK3 confirm inactive
COc1ccccc1Nc1nc(NCCCN(C)C)nc(N)c1[N+](=O)[O-]	GSK3B inh -82.8, GSK3A inh 94.6, MEKK2 WT-MEK5 145.0 | MEKK2wt confirm inactive | MEKK2mut confirm inactive | MEKK3 confirm inactive
NS(=O)(=O)c1ccc(-n2cccc2C=O)cc1	none
O=C(NCc1cccs1)c1ccc(Cl)c(S(=O)(=O)N2CCCC2)c1	MEKK3 PB1 HTS 74.0[inhibitor] | MEKK2wt confirm inactive | MEKK2mut confirm inactive | MEKK3 confirm inactive
CCN1CCc2nc(NC(=O)c3ccc4c(c3)OCCO4)sc2C1	none
O=C1C(Cl)=C(N2CCCCC2)C(=O)C(Cl)=C1c1cnc(N2CCCCC2)s1	MEKK3 PB1 HTS 62.0[inhibitor], MEKK2 WT-MEK5 60.0[inhibitor] (no result: STK33 kinase inh, GSK3A inh) | MEKK2wt confirm inactive | MEKK2mut confirm inactive | MEKK3 confirm inactive
O=C(O)c1ccc(Cn2cc(C(F)(F)F)ccc2=O)cc1	MEKK3 PB1 HTS 37[inhibitor] | MEKK2wt confirm inactive | MEKK2mut confirm inactive | MEKK3 confirm inactive
Cc1ccc(S(=O)(=O)N(CCO)Cc2cc3ccc(C)c(C)c3[nH]c2=O)cc1	none
CCS(=O)(=O)N1N=C(c2cccs2)CC1c1cc2cc(C)ccc2nc1Cl (stereo not given)	MEKK2 WT-MEK5 -9.0[inhibitor] | MEKK2wt confirm inactive | MEKK2mut confirm inactive | MEKK3 confirm inactive
COc1ccc([C@@H]2[C@@H]3C(=O)N(C(C)(C)C)C(=O)[C@@H]3[C@]3(C)C(=O)N(c4cccc(Cl)c4)C(=O)N23)cc1	none (no result: MEKK3 PB1 HTS, MEKK2 WT-MEK5, MEKK2 mut-MEK5)
O=C(NCCc1ccccc1)C(=O)NCC1CCCO1 (stereo not given)	MEKK3 PB1 HTS 12.0[inhibitor], MEKK2 WT-MEK5 17.0[inhibitor] | MEKK2wt confirm inactive | MEKK2mut confirm inactive | MEKK3 confirm inactive
CCOC(=O)c1cc(NC(=O)c2ccco2)ccc1N1CCOCC1	MEKK3 PB1 HTS 27[inhibitor], MEKK2 WT-MEK5 35[inhibitor] | MEKK2wt confirm inactive | MEKK2mut confirm inactive | MEKK3 confirm inactive
CCC(=O)NC(Nc1c(C)n(C)n(-c2ccccc2)c1=O)C(Cl)(Cl)Cl (stereo not given)	none
CCOC(=O)C1(C)NC(c2cc(OC)c(OC)c(OC)c2)C2C(=O)N(CC)C(=O)C21 (stereo not given)	MEKK3 PB1 HTS 2.0[inhibitor], MEKK2 WT-MEK5 2.0[inhibitor] | MEKK2wt confirm inactive | MEKK2mut confirm inactive | MEKK3 confirm inactive
CCCCOc1ccc(C(=O)NCC(=O)NCC(c2ccc(F)cc2)N2CCOCC2)cc1 (stereo not given)	none (no result: MEKK3 PB1 HTS, MEKK2 WT-MEK5, MEKK2 mut-MEK5)
CCc1cc2cc(C)ccc2nc1SCC(=O)Nc1cc(C)on1	MEKK3 PB1 HTS 128.0 | MEKK2wt confirm inactive | MEKK2mut confirm inactive | MEKK3 confirm inactive
COc1ccc(C(=O)[C@H]2[C@H]3C(=O)N(c4ccc(OC(C)=O)cc4)C(=O)[C@H]3C3C=CC=NN32)cc1 (stereo not given in full)	none
COC(=O)c1sccc1NC(=O)c1c(Cl)cnn1C	none
O=C(NCc1ccco1)c1ccc(S(=O)(=O)N2CCCCC2)cc1	MEKK3 PB1 HTS 130.0 | MEKK2wt confirm inactive | MEKK2mut confirm inactive | MEKK3 confirm inactive
Clc1ccc(OCCCN2CCCC2)cc1Cl	MEKK3 PB1 HTS 131 | MEKK2wt confirm inactive | MEKK2mut confirm inactive | MEKK3 confirm inactive
O=C(CCCCn1c(=O)c2ccccc2n(Cc2ccccc2)c1=O)NC1CCN(Cc2ccccc2)CC1	MEKK3 PB1 HTS 22[inhibitor], MEKK2 WT-MEK5 32[inhibitor] | MEKK2wt confirm inactive | MEKK2mut confirm inactive | MEKK3 confirm inactive
O=C(Nc1ccc(Cl)c(-c2nc3ccccc3[nH]2)c1)c1ccc2c(c1)OCO2	none
COC(=O)c1cc(NC(=O)c2ccc(F)cc2)cc(C(=O)OC)c1	MEKK2 mut-MEK5 103.0 (no result: MEKK2 WT-MEK5) | MEKK2wt confirm inactive | MEKK2mut confirm inactive | MEKK3 confirm inactive
COc1ccc([N+](=O)[O-])cc1NC(=O)CSc1nncn1-c1ccccc1	MEKK2 mut-MEK5 55 | MEKK2wt confirm inactive | MEKK2mut confirm inactive | MEKK3 confirm inactive
COc1ccc(Cl)cc1S(=O)(=O)N(C)CC(=O)N1CCOCC1	none
C=CCN1C(=O)C(C)NC1=S (stereo not given)	none (no result: STK33 kinase inh, GSK3A inh)
CCC1CCCCN1CCCNC(=O)c1ccc2c(c1)NC(=O)CS2 (stereo not given)	none
Cc1nc(NCc2ccc3c(c2)OCO3)c2oc3ccccc3c2n1	MEKK3 PB1 HTS 70.0[inhibitor] | MEKK2wt confirm inactive | MEKK2mut confirm inactive | MEKK3 confirm inactive
CCc1ccc(C2=NN(CCC(=O)NC3CC3)C(=O)CC2)cc1	MEKK3 PB1 HTS 144 | MEKK2wt confirm inactive | MEKK2mut confirm inactive | MEKK3 confirm inactive
Cc1ccc2c(c1)c1c(n2CCc2ccc(C)nc2)CCN(C)C1	none (no result: GSK3B inh, MEKK3 PB1 HTS, MEKK2 WT-MEK5, MEKK2 mut-MEK5)
COC(=O)c1ccc(C2C(Oc3ccccc3)C(=O)N2CCc2ccc(F)cc2)cc1 (stereo not given)	none

Compound activity deposited in PubChem BioAssay by several laboratories.
